Data as given in ChEMBL document CHEMBL1221194, “Forward chemical genetic approach identifies new role for GAPDH in insulin signaling” (Nat Chem Biol, 2007).
Activity calls are given as the source filed them. The rule behind the calls is not given here.

Experiments:
[1] = target: Glyceraldehyde-3-phosphate dehydrogenase (Oryctolagus cuniculus) (UniProt P46406); assay: Induction of rabbit GAPDH tetramer segregation into monomers at 10 uM after 30 mins by SDS-PAGE
Summary of the method: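 Purified rabbit muscle GAPDH was incubated with compound at 0.4, 2 or 10 µM for 30 min at 4 °C. Samples were then chemically cross-linked, resolved by SDS-PAGE and silver-stained. Tetramer and monomer bands were compared.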

[2] = target: Glyceraldehyde-3-phosphate dehydrogenase (Mus musculus) (UniProt P16858); assay: Inhibition of GAPDH in mouse 3T3-L1 cells assessed as 2-NBD-glucose uptake after 15 mins; format: cell-based
Summary of the method: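 3T3-L1 preadipocytes grown overnight in DMEM with 10% heat-inactivated newborn calf serum, washed and held in PBS 5 min. Compound applied with 2-NBD-glucose ([…]) for 15 min at 37 °C. Cells washed, lysed in 0.1 M potassium phosphate pH 10 with 1% Triton X-100, DMSO added. Fluorescence read at ex 466/em 540 nm.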

[3] = target: Glyceraldehyde-3-phosphate dehydrogenase (Homo sapiens, UniProt P04406); assay: Inhibition of GAPDH
Summary of the method: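 Purified rabbit muscle GAPDH was tested in vitro for its glycolytic enzymatic activity. The read-out was the half-maximal inhibitory concentration.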

[4] = target: Glyceraldehyde-3-phosphate dehydrogenase (Oryctolagus cuniculus) (UniProt P46406); assay: Inhibition of rabbit GAPDH glycolytic activity at > 50 uM
[5] = target: Glyceraldehyde-3-phosphate dehydrogenase (Mus musculus) (UniProt P16858); assay: Inhibition of GAPDH in mouse 3T3L1 lysate assessed as inhibition of conversion of Ptdlns(3, 4, 5)P3 to PIP2 by fluorescent phosphoinositide TLC
Summary of the method: (§1)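 3T3-L1 preadipocyte lysate (5 µl) in 50 mM ammonium carbonate pH 8.0 with 2 mM DTT. Compound present, reaction started with C6-NBD6-PtdIns(3,4,5)P3 or PtdIns(4,5)P2, run 2 h at 25 °C. Products resolved by TLC on oxalate-treated silica. Hydrolyzed spot quantified as fraction of total fluorescence; s.d. from two independent experiments.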

3T3-L1 [6] = assay: Inhibition of conversion of Ptdlns(3, 4, 5)P3 to PIP2 in GAPDH depleted mouse 3T3L1 lysate by fluorescent phosphoinositide TLC; format: functional
Summary of the method: (§2)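 3T3-L1 lysate immunodepleted of GAPDH, run in 25 µl ammonium carbonate/DTT buffer pH 8.0 with fluorescent PtdIns(3,4,5)P3 or PtdIns(4,5)P2 substrate. Run with or without exogenous GAPDH ([…]), compound tested in the presence of GAPDH, 2 h at 25 °C. Sampled every 20 min and resolved by TLC. Hydrolyzed/total spot fluorescence; two independent experiments.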

[7] = target: Glyceraldehyde-3-phosphate dehydrogenase (Mus musculus) (UniProt P16858); assay: Inhibition of GAPDH in mouse 3T3L1 […] assessed as increase in Ptdlns(4, 5)P2 level by immunofluorescence method
Summary of the method: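 Whole 3T3-L1 cells given compound in PBS for 1 min, DMSO as control, then fixed in 4% formaldehyde. Stained with antibody to PtdIns(4,5)P2 and imaged by fluorescence microscopy (ex 488/em 510 nm). Intensity normalized to DMSO control; s.d. from 15 images over three independent experiments.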

Caenorhabditis elegans [8] = assay: inhibition of GAPDH in Caenorhabditis elegans e1370 daf-2 mutant assessed as inhibition of dauer formation
Summary of the method: (§3)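 C. elegans daf-2 (e1370) kept in M9 buffer with 2% E. coli OP50 culture and compound ([…]), 4 d at 25 °C. Young adult-size animals counted in solution.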

Caenorhabditis elegans [9] = assay: inhibition of GAPDH in Caenorhabditis elegans e1370 daf-2 mutant assessed as inhibition of dauer formation relative to control; summary of the method: as §3
[10] = target: Glyceraldehyde-3-phosphate dehydrogenase (Oryctolagus cuniculus, UniProt P46406); assay: Inhibition of rabbit GAPDH glycolytic activity
Summary of the method: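 Enzyme source was purified GAPDH from rabbit muscle, assayed in vitro for its glycolytic enzymatic activity. IC50 was reported as the half-maximal inhibitory concentration.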

[11] = target: Glyceraldehyde-3-phosphate dehydrogenase (Mus musculus) (UniProt P16858); assay: Induction of GAPDH tetramer segregation into monomers in mouse 3T3L1 lysate at […] after 3 hrs by immunoprecipitation method
[12] = Activation of PI3K assessed as tyrosine phosphorylation of p85 subunit
[13] = target: Glyceraldehyde-3-phosphate dehydrogenase (Mus musculus) (UniProt P16858); assay: Inhibition of GAPDH in mouse 3T3L1 lysate assessed as inhibition of conversion of Ptdlns(4, 5)P2 to PIP by fluorescent phosphoinositide TLC; summary of the method: as §1
3T3-L1 [14] = assay: Inhibition of conversion of Ptdlns(4, 5)P2 to PIP in GAPDH depleted mouse 3T3L1 lysate by fluorescent phosphoinositide TLC; format: functional; summary of the method: as §2

Sequence of Glyceraldehyde-3-phosphate dehydrogenase (Mus musculus) (P16858 whole entry): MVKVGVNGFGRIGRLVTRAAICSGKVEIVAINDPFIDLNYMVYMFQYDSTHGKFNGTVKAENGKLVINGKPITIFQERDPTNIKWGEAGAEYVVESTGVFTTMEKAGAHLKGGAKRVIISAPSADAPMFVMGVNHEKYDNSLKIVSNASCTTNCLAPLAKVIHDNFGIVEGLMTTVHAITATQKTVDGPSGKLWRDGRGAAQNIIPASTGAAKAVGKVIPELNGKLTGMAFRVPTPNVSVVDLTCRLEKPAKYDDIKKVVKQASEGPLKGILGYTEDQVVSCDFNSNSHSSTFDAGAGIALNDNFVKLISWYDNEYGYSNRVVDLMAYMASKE
Sequence of Glyceraldehyde-3-phosphate dehydrogenase (Oryctolagus cuniculus) (P46406 whole entry, looked up): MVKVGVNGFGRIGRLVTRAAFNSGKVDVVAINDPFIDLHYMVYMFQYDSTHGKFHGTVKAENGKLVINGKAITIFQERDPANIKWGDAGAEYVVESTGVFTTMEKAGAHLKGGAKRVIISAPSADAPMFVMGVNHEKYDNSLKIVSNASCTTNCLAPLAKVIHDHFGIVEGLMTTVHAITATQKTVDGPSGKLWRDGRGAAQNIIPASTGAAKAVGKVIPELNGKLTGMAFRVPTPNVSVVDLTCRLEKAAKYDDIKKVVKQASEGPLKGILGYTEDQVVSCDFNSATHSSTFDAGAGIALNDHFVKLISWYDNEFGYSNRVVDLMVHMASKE
Sequence of Glyceraldehyde-3-phosphate dehydrogenase (Homo sapiens, UniProt P04406) (P04406 whole entry): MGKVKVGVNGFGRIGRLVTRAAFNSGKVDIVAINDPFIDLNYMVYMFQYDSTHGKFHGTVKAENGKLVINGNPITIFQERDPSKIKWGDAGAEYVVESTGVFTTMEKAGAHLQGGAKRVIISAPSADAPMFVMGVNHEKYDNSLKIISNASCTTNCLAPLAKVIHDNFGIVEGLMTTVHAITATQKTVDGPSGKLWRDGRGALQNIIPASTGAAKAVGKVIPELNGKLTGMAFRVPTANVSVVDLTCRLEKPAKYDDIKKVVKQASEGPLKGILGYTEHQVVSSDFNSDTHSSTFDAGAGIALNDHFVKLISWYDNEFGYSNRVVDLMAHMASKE
Sequence of Glyceraldehyde-3-phosphate dehydrogenase (Oryctolagus cuniculus, UniProt P46406) (P46406 whole entry): as the sequence (P46406 whole entry, looked up) above

C#CCN(C)[C@H](C)Cc1ccccc1
Activity [1]: inactive

NCCc1cc(O)c(O)cc1O [OXIDOPAMINE]
inhibition [2]: inactive | IC50 [3]: 8 µM | Activity [1]: inactive

CCCCNc1nc(NCCOCCOCCNC(=O)c2ccccc2)nc(NCc2ccccn2)n1
inhibition [2]: inactive | inhibition [4]: inactive | Activity [1]: inactive | inhibition [5]: inactive | inhibition (3T3-L1 [6]): inactive | inhibition [7]: inactive | inhibition (Caenorhabditis elegans [8]): inactive

O=C(NCCOCCOCCNc1nc(NCCc2ccc(O)c(O)c2)nc(Nc2ccccc2)n1)c1ccccc1
inhibition (Caenorhabditis elegans [9]): 18% | inhibition [2]: Dose-dependent effect | IC50 [10]: 15 µM | Activity [1]: Active | Activity [11]: Active | Activity [12]: inactive | inhibition [5]: Active | inhibition (3T3-L1 [6]): Active | inhibition [13]: Active | inhibition (3T3-L1 [14]): inactive | inhibition [7]: Active
